Drawing on ChEMBL document CHEMBL1287782, “Design, synthesis, and characterization of BK channel openers based on oximation of abietane diterpene derivatives” (Bioorg Med Chem, 2010), this text covers Activity for 37 compounds.

For this experiment, the target named is Calcium-activated potassium channel subunit alpha-1 (Homo sapiens) (UniProt Q12791). Description: Activation of human BK alpha channel expressed in CHO-K1 cells assessed as ionic current at 30 uM by patch clamp electrophysiological assay relative to control. The experiment is classed as cell-based. An outline of the steps: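 Automated population patch clamp (64-hole PPC) on CHO-K1 cells stably expressing hBKα. Internal (mM): 140 KCl, 1.0 MgCl2, 20 HEPES, pH 7.25–7.3. External (mM): 137 NaCl, 4.0 KCl, 1.0 MgCl2, 2.0 CaCl2, 10 glucose, 20 HEPES, pH 7.4. Cells suspended in external solution with 20 µM BAPTA-AM before loading. Step to +100 mV from holding potential; current at 30 µM compound as % of drug-free control; n = 8.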
Chain of Calcium-activated potassium channel subunit alpha-1 (Homo sapiens) (Q12791 whole entry): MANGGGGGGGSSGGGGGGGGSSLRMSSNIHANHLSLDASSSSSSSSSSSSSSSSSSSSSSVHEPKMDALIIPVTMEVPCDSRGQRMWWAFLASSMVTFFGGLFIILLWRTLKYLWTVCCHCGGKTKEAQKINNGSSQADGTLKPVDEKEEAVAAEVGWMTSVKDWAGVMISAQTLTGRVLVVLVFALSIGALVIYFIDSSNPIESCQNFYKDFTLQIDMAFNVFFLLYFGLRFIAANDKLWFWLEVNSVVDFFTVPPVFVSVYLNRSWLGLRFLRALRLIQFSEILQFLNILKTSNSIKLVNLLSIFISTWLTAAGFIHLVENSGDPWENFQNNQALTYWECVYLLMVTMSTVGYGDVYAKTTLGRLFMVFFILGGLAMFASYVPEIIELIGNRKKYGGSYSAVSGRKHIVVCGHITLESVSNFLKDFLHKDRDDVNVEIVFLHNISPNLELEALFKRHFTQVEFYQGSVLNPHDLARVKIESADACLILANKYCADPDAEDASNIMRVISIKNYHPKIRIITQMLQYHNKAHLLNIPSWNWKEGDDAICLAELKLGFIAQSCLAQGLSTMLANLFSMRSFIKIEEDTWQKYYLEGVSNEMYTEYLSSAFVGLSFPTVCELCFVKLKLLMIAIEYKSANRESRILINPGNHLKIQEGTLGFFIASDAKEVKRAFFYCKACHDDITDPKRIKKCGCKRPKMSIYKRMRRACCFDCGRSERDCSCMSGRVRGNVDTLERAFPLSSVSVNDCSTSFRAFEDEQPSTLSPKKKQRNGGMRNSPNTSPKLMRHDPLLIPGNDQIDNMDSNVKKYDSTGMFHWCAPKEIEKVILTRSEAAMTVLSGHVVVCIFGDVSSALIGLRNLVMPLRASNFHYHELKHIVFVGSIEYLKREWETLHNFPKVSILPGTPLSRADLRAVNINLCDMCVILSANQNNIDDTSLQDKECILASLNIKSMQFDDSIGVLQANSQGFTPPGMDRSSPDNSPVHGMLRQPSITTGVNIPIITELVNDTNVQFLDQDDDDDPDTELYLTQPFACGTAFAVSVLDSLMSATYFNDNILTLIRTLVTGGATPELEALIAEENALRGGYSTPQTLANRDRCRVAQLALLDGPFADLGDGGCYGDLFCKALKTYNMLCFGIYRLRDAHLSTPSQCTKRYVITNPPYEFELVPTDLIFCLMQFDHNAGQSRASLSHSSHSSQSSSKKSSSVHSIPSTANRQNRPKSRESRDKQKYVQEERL
In general terms: Patch clamp records ionic current or voltage across a cell membrane.

On to `C=CCO/N=C1\C[C@H]2[C@](C)(C(=O)O)CCC[C@]2(C)c2ccc(C(C)C)cc21`, for which the Activity is 182%.
For `C[C@]1(C(=O)O)CCC[C@]2(C)c3cc(OCCCc4ccccc4)ccc3/C(=N/OCCCc3ccccc3)C[C@@H]12`, the Activity worked out at 134%.
Turning to `CC(C)=CCO/N=C1\C[C@H]2[C@@](C)(C(=O)O)CCC[C@]2(C)c2cc(OCCCc3ccccc3)ccc21`, the Activity came to 138%.
Take `CC(C)c1c(Cl)cc2c(c1Cl)C(=O)C[C@H]1[C@](C)(C(=O)O)CCC[C@]21C`: the Activity came out at 124%.
For `CC(C)c1ccc2c(c1)/C(=N/O)C[C@H]1[C@](C)(C(=O)O)CCC[C@]21C` the value was 121%.
For `CC(C)c1ccc2c(c1)/C(=N/OCc1ccccc1)C[C@H]1[C@](C)(C(=O)O)CCC[C@]21C`, the Activity stood at 123%.
On to `CC(C)c1cc2c(cc1Br)[C@@]1(C)CCC[C@@](C)(C(=O)O)[C@@H]1C/C2=N\O`, for which the Activity was found to be 162%.
Consider `CO/N=C1\C[C@H]2[C@](C)(C(=O)O)CCC[C@]2(C)c2c(Cl)c(Cl)c(C(C)C)c(Cl)c21`, for which the Activity stood at 235%.
For `CCCCCCCO/N=C1\C[C@H]2[C@](C)(C(=O)O)CCC[C@]2(C)c2cc(Cl)c(C(C)C)c(Cl)c21` the value was 111%; for `C=CCO/N=C1\C[C@H]2[C@](C)(C(=O)O)CCC[C@]2(C)c2cc(Br)c(C(C)C)cc21`, 237%; for `CC(C)c1c(Cl)cc2c(c1Cl)/C(=N/OCC1CCCCC1)C[C@H]1[C@](C)(C(=O)O)CCC[C@]21C`, 129%.
With `CC(C)CCO/N=C1\C[C@H]2[C@](C)(C(=O)O)CCC[C@]2(C)c2cc(Cl)c(C(C)C)c(Cl)c21` the figure was 145%; with `CO/N=C1\C[C@H]2[C@@](C)(C(=O)O)CCC[C@]2(C)c2cc(O)ccc21`, 103%.
With `CCCO/N=C1\C[C@H]2[C@](C)(C(=O)O)CCC[C@]2(C)c2cc(Cl)c(C(C)C)c(Cl)c21` the figure was 192%; with `C[C@]1(C(=O)O)CCC[C@]2(C)c3cc(OCCCc4ccccc4)ccc3/C(=N/OCCCc3ccccc3)C(O)[C@@H]12` (some centres not stated), 107%.
`CC(C)c1ccc2c(c1)C(=O)C[C@H]1[C@](C)(C(=O)O)CCC[C@]21C`: the Activity came to 100%.
Turning to `CC(C)=CCO/N=C1\C[C@H]2[C@](C)(C(=O)O)CCC[C@]2(C)c2cc(Cl)c(C(C)C)c(Cl)c21`, the Activity was found to be 126%.
With `CO/N=C1\C[C@H]2[C@](C)(C(=O)O)CCC[C@]2(C)c2cc(Cl)c(C(C)C)c(Cl)c21` the figure was 213%; with `CO/N=C1\C[C@H]2[C@@](C)(C(=O)O)CCC[C@]2(C)c2cc(OCCCc3ccccc3)ccc21`, 151%; with `C[C@]1(C(=O)O)CCC[C@]2(C)c3cc(OCCCc4ccccc4)ccc3/C(=N/OCc3ccccc3)C[C@@H]12`, 152%.
With `CC(C)c1c(Cl)c(Cl)c2c(c1Cl)/C(=N/O)C[C@H]1[C@](C)(C(=O)O)CCC[C@]21C` the figure was 229%; with `CO/N=C1\C[C@H]2[C@](C)(C(=O)O)CCC[C@]2(C)c2cc(Br)c(C(C)C)cc21`, 216%; with `CC(C)c1c(Cl)cc2c(c1Cl)/C(=N/OCc1ccccc1)C[C@H]1[C@](C)(C(=O)O)CCC[C@]21C`, 151%.
For `C=CCO/N=C1\C[C@H]2[C@@](C)(C(=O)O)CCC[C@]2(C)c2cc(OCCCc3ccccc3)ccc21` the value was 160%; for `C#CCO/N=C1\C[C@H]2[C@@](C)(C(=O)O)CCC[C@]2(C)c2cc(OCCCc3ccccc3)ccc21`, 166%; for `CC(C)c1cc2c(cc1Br)[C@@]1(C)CCC[C@@](C)(C(=O)O)[C@@H]1CC2=O`, 166%.
For the compound `CC(C)c1c(Cl)cc2c(c1Cl)/C(=N/OCC1CC1)C[C@H]1[C@](C)(C(=O)O)CCC[C@]21C`, the Activity stood at 181%.
For `CO/N=C1/c2ccc(OCCCc3ccccc3)cc2[C@@]2(C)CCC[C@](C)(C(=O)O)[C@@H]2C1O` (some centres not stated) the value was 125%; for `C[C@]1(C(=O)O)CCC[C@]2(C)c3cc(OCCCc4ccccc4)ccc3/C(=N/O)C[C@@H]12`, 134%; for `CC(C)c1c(Cl)cc2c(c1Cl)/C(=N/O)C[C@H]1[C@](C)(C(=O)O)CCC[C@]21C`, 137%.
Consider `C#CCO/N=C1\C[C@H]2[C@](C)(C(=O)O)CCC[C@]2(C)c2cc(Cl)c(C(C)C)c(Cl)c21`, for which the Activity amounted to 261%.
For the compound `CCO/N=C1\C[C@H]2[C@](C)(C(=O)O)CCC[C@]2(C)c2cc(Cl)c(C(C)C)c(Cl)c21`, the Activity worked out at 212%.
With `CO/N=C1\C[C@H]2[C@](C)(C(=O)O)CCC[C@]2(C)c2ccc(C(C)C)cc21` the figure was 153%; with `CC(C)O/N=C1\C[C@H]2[C@](C)(C(=O)O)CCC[C@]2(C)c2cc(Cl)c(C(C)C)c(Cl)c21`, 184%; with `C#CCO/N=C1\C[C@H]2[C@](C)(C(=O)O)CCC[C@]2(C)c2ccc(C(C)C)cc21`, 142%.
Turning to `CC(C)c1ccc2c(c1)/C(=N/OCCCc1ccccc1)C[C@H]1[C@](C)(C(=O)O)CCC[C@]21C`, the Activity is 143%.
For `C=CCO/N=C1\C[C@H]2[C@](C)(C(=O)O)CCC[C@]2(C)c2cc(Cl)c(C(C)C)c(Cl)c21`, the Activity stood at 297%.
